From ChEMBL document CHEMBL1255187, “Structure-based design and synthesis of potent, ethylenediamine-based, mammalian farnesyltransferase inhibitors as anticancer agents” (J Med Chem, 2010)

Columns and labels:
[1] = target: Geranylgeranyl transferase type I (Homo sapiens, UniProt P49354+P53609); test: Inhibition of human geranylgeranyltransferase-1 assessed as incorporation of [3H]GGPP into H-Ras-CVLL; format: protein-complex assay
Summary of the method: (§1)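 In vitro radiometric assay measuring transfer of [3H]FPP (FTase) or [3H]GGPP (GGTase-I) onto recombinant H-Ras-CVLS or H-Ras-CVLL, respectively.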

[2] = target: Protein farnesyltransferase (Homo sapiens, UniProt P49354+P49356); test: Inhibition of human farnesyltransferase assessed as incorporation of [3H]FPP into H-Ras-CVLS; format: protein-complex assay; summary of the method: as §1
[3] = target: Geranylgeranyl transferase type 1 (Mus musculus, UniProt Q61239+Q8BUY9); test: Inhibition of Rap1A geranylgeranylation expressed in mouse NIH3T3 cells; format: functional, cell-based
Summary of the method: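 Oncogenic H-Ras-transformed NIH3T3 cells were treated with a range of inhibitor concentrations. […] Detection used peroxidase-conjugated secondary antibodies and enhanced chemiluminescence. IC50 is the mean of three independent assays ± SD unless stated otherwise.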

Homo sapiens = organism: Homo sapiens; test: Selectivity ratio of IC50 for human geranylgeranyltransferase-1 to IC50 for human farnesyltransferase

SMILES | IC50 [1] [µM] | IC50 [2] [nM] | IC50 [3] [µM] | Selectivity ratio (Homo sapiens)
Cn1cnc(S(=O)(=O)N(CCN(Cc2cncn2C)c2ccc(C#N)nc2)CC2CCN(c3ncccn3)CC2)c1 | > 10 | 520 |  | 
CN(C)c1cccc2c(S(=O)(=O)N(CCN(Cc3cncn3C)c3ccc(C#N)cc3)Cc3ccccc3)cccc12 | 10 | 160 | > 10 | 
Cn1cnc(S(=O)(=O)N(CCN(Cc2cncn2C)c2ccc(C(=O)OC(C)(C)C)cc2)Cc2ccccc2)c1 | 4.9 | 5400 |  | 0.9
Cn1cnc(S(=O)(=O)N(CCN(Cc2cncn2C)c2ccc(C(=O)O)cc2)Cc2ccccc2)c1 | > 10 | > 10000 |  | 
Cn1cnc(S(=O)(=O)N(CCN(Cc2cncn2C)c2ncc(C#N)cn2)CC2CCN(c3ncccn3)CC2)c1 | > 10 | 620 |  | > 16
Cn1cnc(S(=O)(=O)N(CCN(Cc2cncn2C)c2c(F)c(F)c(C#N)c(F)c2F)CC2CCN(c3ncccn3)CC2)c1 | 8.75 | 490 |  | 18
Cn1cnc(S(=O)(=O)N(CCN(Cc2cncn2C)c2ccc(C#N)cc2F)CC2CCN(c3ncccn3)CC2)c1 | > 10 | 64 |  | > 156
Cn1cncc1CN(CCN(Cc1ccccc1)S(=O)(=O)C1CC1)c1ccc(C#N)cc1 |  |  |  | 65
Cn1cnc(S(=O)(=O)N(CCN(Cc2cncn2C)c2ccc(C#N)cn2)CC2CCN(c3ncccn3)CC2)c1 | > 10 | 110 |  | > 91
Cn1cnc(S(=O)(=O)N(Cc2ccccc2)[C@@H]2CC[C@@H](N(Cc3cncn3C)c3ccc(C#N)cc3)C2)c1 (racemic) | 7.05 | 380 |  | 19
C#CCN(CCN(Cc1cncn1C)c1ccc(C#N)cc1)S(=O)(=O)c1cn(C)cn1 | > 10 | 720 | > 10 | > 14
Cn1cnc(S(=O)(=O)N(CCN(Cc2cncn2C)c2ccc(C(N)=O)cc2)Cc2ccccc2)c1 | > 10 | 5300 |  | > 2
Cn1cnc(S(=O)(=O)N(CCN(Cc2c[nH]cn2)c2ccc(Br)cc2)Cc2ccccc2)c1 |  |  |  | 6
Cn1cnc(S(=O)(=O)N(Cc2ccccc2)[C@H]2CC[C@@H](N(Cc3cncn3C)c3ccc(C#N)cc3)C2)c1 (racemic) | > 10 | 650 |  | > 15
Cn1cnc(S(=O)(=O)N(CCN(Cc2c[nH]cn2)c2ccccc2)Cc2ccccc2)c1 |  |  |  | 1.6
Cn1cnc(S(=O)(=O)N(CCN(Cc2cncn2C)c2ccc(C#N)cc2Cl)CC2CCN(c3ncccn3)CC2)c1 | > 10 | 550 |  | 
Cn1cnc(S(=O)(=O)N(CCN(Cc2cncn2C)c2ccc(-c3ccccc3)cc2)Cc2ccccc2)c1 | 5 | 6850 |  | 0.7
Cn1cnc(S(=O)(=O)N(Cc2ccccc2)[C@@H]2CCC[C@@H]2N(Cc2cncn2C)c2ccc(C#N)cc2)c1 (racemic) | > 10 | 1000 |  | > 10
Cn1cnc(S(=O)(=O)N(Cc2ccccc2)[C@H]2CCC[C@@H]2N(Cc2cncn2C)c2ccc(C#N)cc2)c1 (racemic) | 9.15 | 450 |  | 20
Cn1cnc(S(=O)(=O)N(CCCN(Cc2cncn2C)c2ccc(C#N)cc2)Cc2ccccc2)c1 | 4.6 | 420 |  | 11
Cn1cnc(S(=O)(=O)N(CCN(Cc2cncn2C)c2ccc(C#N)c(F)c2)CC2CCN(c3ncccn3)CC2)c1 | 9.4 | 230 |  | 41
Cc1c(CN(CCN(Cc2cncn2C)c2ccc(C#N)cc2)S(=O)(=O)c2cn(C)cn2)cnn1C | > 10 | 5300 |  | 
Cn1cnc(S(=O)(=O)N(CCN(Cc2cncn2C)c2c(F)cc(C#N)cc2F)CC2CCN(c3ncccn3)CC2)c1 | > 10 | 290 |  | > 34
